Laboratory results reported in publication PMC8556345 (Cell, 2021).
Where no end group is shown, it is not given here.

Tests used:
ACx VIP cells [1] = experiment: whole-cell current-clamp, membrane potential, ACx VIP cells; type: cell-based, mouse
ACx SST cells [2] = experiment: IPSC frequency, ACx SST cells; type: cell-based, mouse; settings: GRP bath, NBQX and CPP, TTX-sensitive; n=10
L3/4 ACx VIP cells = experiment: spike probability of VIP cells upon optogenetic stimulation of thalamic inputs; type: cell-based, mouse
How it was run: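 L3/4 auditory cortex VIP cells, identified by EGFP in Vip-EGFP or Vip-IRES-Cre x H2B-EGFP mice, were recorded whole-cell in current clamp with low-Cl⁻ K⁺-based solution at 30-32°C. Thalamic inputs were stimulated with 1 s bursts of 5 ms light pulses at 20 Hz every 20 s. […] Spontaneous and evoked spikes were counted.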

[3] = test system: ACx pyramidal (Pyr) cells; experiment: whole-cell current-clamp, membrane potential, ACx pyramidal cells; type: cell-based, mouse; settings: ACx (and M1), compared to VIP cells
[4] = test system: grpLight (GRPR/cpGFP sensor); experiment: grpLight GRP sensor characterization; type: cell-based, human
[5] = test system: motor cortex (M1) VIP cells; experiment: whole-cell current-clamp, membrane potential, motor cortex VIP cells; type: cell-based, mouse; settings: CPP, gabazine
ACx VIP cells [6] = experiment: in vivo fiber photometry of GCaMP in ACx VIP cells, cannula infusion; set-up: species or system mouse; settings: 2 μl, 300 μM GRP and TAMRA-GRP, 100 nl/min into visual cortex; n = 3 (grpLight1.2) and 8 (GCaMP) mice
How it was run: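 Decay was corrected by an exponential fit to trace minima (5000-point sliding window). Autofluorescence measured in fluorophore-free implanted mice was subtracted, and GCaMP was normalized to mean mBeRFP fluorescence.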

motor cortex PVALB cells [7] = experiment: IPSC frequency, motor cortex PVALB cells; type: cell-based, mouse; settings: GRP bath, NBQX and CPP
How it was run: (§1)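 Whole-cell voltage clamp at −70 mV in acute coronal slices at 30-32°C, with 3-4 MΩ pipettes. The pipette held K⁺-based high-Cl⁻ solution (127.5 mM KCl, pH 7.3), and the bath held NBQX and CPP at 10 μM each.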

GRP receptor (GRPR) [8] = settings: ref Kroog et al., 1995; cited from earlier work
ACx SST cells [9] = experiment: whole-cell current-clamp, membrane potential, ACx SST cells; type: cell-based, mouse; settings: ACx (and M1), compared to VIP cells
M1 PVALB cells = experiment: EPSC frequency, M1 PVALB cells; type: cell-based, mouse; settings: GRP bath, gabazine; n = 10
How it was run: (§2)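 Acute coronal slices were incubated in oxygenated Ringer's at 32°C for ~15 min, then held at RT. SST and PVALB cells were identified in Sst-EGFP or Pvalb-EGFP mice. Whole-cell recordings were made at 30-32°C, voltage-clamped at −70 mV, with K⁺-gluconate low-Cl⁻ pipette solution and 10 μM gabazine.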

[10] = test system: auditory cortex VIP cells; experiment: GCaMP acute slice Ca2+ imaging, ACx VIP cells; type: cell-based, mouse
ACx PVALB cells [11] = experiment: whole-cell current-clamp, membrane potential, ACx PVALB cells; type: cell-based, mouse
[12] = test system: Sst+ and Pvalb+ cells, motor cortex; experiment: immediate early gene; type: in vivo, mouse
How it was run: (§3)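 Brains were frozen 45 min later for Fos and Npas4 FISH. Expression was the cell area covered by label, in manually drawn ROIs across all layers, 2-3 slices per mouse. Right-hemisphere values were normalized to the left-hemisphere mean per cell type.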

[13] = test system: motor cortex pyramidal cells; experiment: whole-cell current-clamp, membrane potential, motor cortex pyramidal cells; type: cell-based, mouse; settings: GRP; bath with NBQX, CPP, gabazine, CGP and TTX; 10 cells
[14] = test system: Vip+ and glutamatergic cells, motor cortex; experiment: immediate early gene; type: in vivo, mouse
How it was run: as §3

ACx PVALB cells [15] = experiment: IPSC frequency, ACx PVALB cells; type: cell-based, mouse; settings: GRP bath, NBQX and CPP, TTX-sensitive; n=10
M1 SST cells = experiment: EPSC frequency, M1 SST cells; type: cell-based, mouse; settings: GRP bath, gabazine; n = 9
How it was run: as §2

motor cortex PVALB cells [16] = experiment: whole-cell current-clamp, membrane potential, motor cortex PVALB cells; type: cell-based, mouse; settings: GRP; bath with NBQX, CPP, gabazine, CGP and TTX; 15 cells
ACx Pyr cells = experiment: IPSC frequency, ACx Pyr cells; type: cell-based, mouse; settings: GRP bath, NBQX and CPP
How it was run: as §1

motor cortex SST cells [17] = experiment: IPSC frequency, motor cortex SST cells; type: cell-based, mouse; settings: GRP bath, NBQX and CPP
How it was run: as §1

SST cells = experiment: EPSC frequency, SST cells, ACx and M1 together; type: cell-based, mouse; settings: GRP bath
How it was run: as §2

ACx SST cells [18] = experiment: EPSC frequency, ACx SST cells; type: cell-based, mouse; settings: GRP bath, gabazine; n = 11
How it was run: as §2

ACx PVALB cells [19] = experiment: EPSC frequency, ACx PVALB cells; type: cell-based, mouse; settings: GRP bath, gabazine; n = 10
How it was run: as §2

motor cortex SST cells [20] = experiment: whole-cell current-clamp, membrane potential, motor cortex SST cells; type: cell-based, mouse; settings: GRP; bath with NBQX, CPP, gabazine, CGP and TTX; 10 cells
[21] = TAMRA-GRP imaging in acute brain slices, flow-in delay; set-up: species or system mouse; settings: 300 nM, bath
How it was run: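 Non-fluorescent acute brain slices were imaged through a 650/100 nm emission filter. […] Arrival in the bath was defined as the first time point at which fluorescence rose 2 SD above baseline.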

grpLight in ACx = experiment: in vivo dual-color photometry of grpLight and TAMRA-GRP, diffusion in cortex; set-up: species or system mouse; settings: infusion into distant cortical area
GRP receptor (GRPR) [22] = experiment: binding to GRP receptor; settings: statement in method; no data shown
[23] = 300 nM GRP, male mice, NBQX, CGP
[24] = 1372 responding VIP cells, male auditory cortex, GRP bath

## VSTGAGGGTVLAKMYPRGSHWAVGHLM-NH2 [GRP, gastrin-releasing peptide]
ACx VIP cells [1]; 300 nM GRP
  depolarization in female compared to male mice: non-significantly larger depolarization compared to male mice
ACx VIP cells [1]; 300 nM GRP, bath NBQX, CPP, gabazine, CGP and TTX, mean ± SEM, 10 cells (Fig. S3C)
  mean depolarization, female mice: 8.62 ±1.11 mV
ACx VIP cells [1]; 300 nM for 2 min, male mice
  duration of burst-like firing activity: > 1 min
  neurons with long-lasting burst-like firing activity: 3 out of 10
ACx VIP cells [1]; 300 nM for 2 min, male mice, acute slices, 30-32°C
  VIP cells that depolarize upon GRP bath application: 7 out of 10
ACx VIP cells [1]; Fig. 3C, 6-10 cells per group
  dependence of depolarization on concentration: concentration-dependent
ACx SST cells [2]
  SST cells with increased IPSC frequency: 60%
L3/4 ACx VIP cells; 0 ± 0 Hz before GRP, n = 5 cells
  average spontaneous spike rate prior to stimulation, after GRP: 0.09 ± 0.08 Hz
L3/4 ACx VIP cells; 300 nM GRP bath for 2 min, 14 ± 9% before GRP, 5 ms pulses at 20 Hz, n = 5 cells
  average evoked spike probability after GRP: 52 ± 16%
L3/4 ACx VIP cells; GRP bath
  effect on spontaneous spike rate prior to stimulation onset: without increasing spontaneous spike rate
L3/4 ACx VIP cells; optogenetic stimulation of thalamo-cortical afferents
  effect on evoked spike probability: significantly increased the evoked spike probability
[3]
  GRP-evoked depolarization, Pyr cells: significantly smaller than in VIP cells
[4]
  concentrations detectable by grpLight: nanomolar concentrations
[5]; [23]
  M1 VIP neurons with burst-like activity: 3 out of 10
  VIP cells in M1 that depolarized: 9 out of 10
[5]; GRP, bath with NBQX, CGP and TTX, 6 cells
  depolarization, motor cortex VIP: 9.38 ± 1.28 mV
ACx VIP cells [6]
  onset of functional effect on VIP cell Ca2+ vs grpLight detection: functional effects on these cells in vivo well before photometric detection of changes in grpLight fluorescence
Motor cortex PVALB cells [7]
  PVALB cells with increased IPSC frequency, M1: 3 out of 10
Motor cortex PVALB cells [7]; n = 10
  mean increase in IPSC frequency, M1 PVALB: 4.59 ± 2.00 Hz
GRP receptor (GRPR) [8]
  binding to GRPR: high affinity and selectivity
ACx SST cells [9]
  GRP-evoked depolarization, SST cells: significantly smaller than in VIP cells
M1 PVALB cells
  mean increase in EPSC frequency, M1 PVALB: 0.69 ± 0.80 Hz
[10]; [24]
  GCaMP peak latency: 156.9 ± 1.5 s
  GCaMP response start: 99.4 ± 0.9 s
[10]; ACx of male and female mice and M1, bath application
  lowest concentration that increased GCaMP fluorescence in most VIP cells: 3 nM
[10]; GRP, with TTX
  cells with Ca2+ oscillations with TTX: 14%
[10]; GRP, without TTX, NBQX, CPP, gabazine, CGP
  VIP cells with phasic (oscillatory) GCaMP fluctuations: 26%
[10]; median (IQR), female auditory cortex, 580 cells in 14 slices, 300 nM GRP, 2 min, 32°C
  GCaMP fluorescence change ΔF/FKCl, female: 11.8 (15.6) % ΔF/FKCl
[10]; start GCaMP vs start TAMRA-GRP
  latency of Ca2+ increases after TAMRA-GRP levels increased: 12 s
ACx PVALB cells [11]; ACx (and M1), compared to VIP cells
  GRP-evoked depolarization, PVALB cells: significantly smaller than in VIP cells
ACx PVALB cells [11]; Fig. S3D
  PVALB cell depolarization vs control recordings without GRP: No significant difference
[12]; 3 μM GRP into right M1
  Npas4 expression, Sst+ and Pvalb+ cells: but not Sst^+ and Pvalb^+ cells
[12]; 200 nl of 3 μM GRP into right M1
  Fos expression, Sst+ and Pvalb+ cells: without changes in expression
[13]
  depolarization, motor cortex pyramidal: 0.56 ± 0.49 mV
[14]; 3 μM GRP into M1, vs control mice
  Npas4 expression in Vip-IRES-Cre;Grpr fl/y mice: significantly smaller
[14]; 3 μM GRP into right M1
  Npas4 expression, Vip+ and glutamatergic cells: significantly increased expression
[14]; 200 nl of 3 μM GRP into right M1, anaesthetized mice, FISH at 45 min
  Fos expression ipsilateral to injection, Vip+ and glutamatergic cells: strong increase in Fos
ACx PVALB cells [15]
  PVALB cells with increased IPSC frequency: 40%
M1 SST cells
  mean increase in EPSC frequency, M1 SST: 1.61 ± 0.97 Hz
Motor cortex PVALB cells [16]
  depolarization, motor cortex PVALB: 1.78 ± 0.45 mV
ACx Pyr cells
  Pyr cells with increased IPSC frequency: 1 out of 10
Motor cortex SST cells [17]
  SST cells with increased IPSC frequency, M1: 4 out of 10
Motor cortex SST cells [17]; n = 10
  mean increase in IPSC frequency, M1 SST: 13.28 ± 5.97 Hz
SST cells; SST and PVALB cells
  effect on EPSC frequency: hardly affected
SST cells; gabazine
  SST cells with increased EPSC frequency: 2 out of 20
ACx SST cells [18]
  mean increase in EPSC frequency, ACx SST: 1.86 ± 1.15 Hz
ACx PVALB cells [19]
  mean increase in EPSC frequency, ACx PVALB: 1.95 ± 1.43 Hz
Motor cortex SST cells [20]
  depolarization, motor cortex SST: 1.39 ± 0.74 mV

## VSTGAGGGTVLAKMYPRGSHWAVGHLM-NH2 [TAMRA-GRP]
[21]; 3 slices, range
  TAMRA-GRP fluorescence peak latency, range: 156.4 to 162.8 s
  TAMRA-GRP fluorescence response start, range: 79 to 95 s
[21]; mean of 3 slices
  TAMRA-GRP fluorescence peak latency: 160.3 s
  TAMRA-GRP fluorescence response start: 87.4 s
grpLight in ACx
  grpLight fluorescence change in ACx following infusion: long-lasting increases minutes after the start of GRP infusion
GRP receptor (GRPR) [22]
  efficiency as GRPR ligand: very inefficient GRPR ligand
